High-throughput results from PubChem.
Exocytosis inh = LAMP-1 surface exposure blockers, TALL-104 cells – cell-based, flow cytometry, MLPCN library, primary screen. 360,000 tested, 0.66% active. inhibition, % at 10 µM. TALL-104 LAMP-1 surface exposure; cells stimulated with thapsigargin and PMA;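 active = inhibition above about 55%, limit read from the data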
hiPSC survival = enhancers of single-cell hiPSC survival, primary screen, ATPlite luminescence; AID 602274, 2012; 360,000 tested, 0.044% active; 100% = ROCK inhibitor wells, 0% = DMSO; survival enhancement, % at 20 µM; in the data active = survival enhancement above about 18%;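 note: cells exposed to compounds for 16 hours before the ATP read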
UBC13 polyUb = UBC13 polyubiquitin chain formation inhibitors, primary screen, biochemical, TR-FRET, uHTS; inhibition, % at 20 µM; Ubiquitin-conjugating enzyme E2 N (Homo sapiens), P61088; 330,000 tested, 0.47% active; in the data active = inhibition above about 45%, passing the limit was not always enough
Target sequence (P61088 whole entry, looked up): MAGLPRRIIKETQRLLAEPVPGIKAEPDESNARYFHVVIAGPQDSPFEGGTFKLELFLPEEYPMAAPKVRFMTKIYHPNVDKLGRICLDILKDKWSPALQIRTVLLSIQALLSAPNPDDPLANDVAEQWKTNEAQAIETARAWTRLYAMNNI
beta cell repl = inducers of MIN6 beta-cell proliferation, primary screen, ATP luminescence, uHTS; MIN6 cells proliferation, ATPlite luminescence, 48 h; cells starved in 0.2% serum; 100% = growth in 10% serum; proliferation, % at 10 µM; 330,000 tested, 0.29% active; AID 2380, 2010;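 active = compounds whose signal lies at least 3.5 SD above the mean of all wells on their plate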;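 note: 0% = DMSO-treated cells in low-serum medium and 100% = 10% serum control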
Apaf1 inhib = inhibitors of human Apaf-1 apoptosome, primary screen, biochemical, DEVD-Rh110 fluorescence, uHTS; reconstituted apoptosome caspase-3 activity; inhibition, % at 20 µM; 330,000 tested, 0.71% active; active = inhibition of at least 40% at 20 µM;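 note: plate controls were DMSO wells for no effect and DEVD-CHO caspase inhibitor wells for full effect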
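System: Apoptosome proteins | Medium: Hepes pH 7.5 with detergent and BSA | Also added: Cytochrome c trigger plus (Z-DEVD)2-Rh110 caspase-3 substrate | Incubation: 30 min compound preincubation, 50 min activation, room temperature | Detection: Rhodamine 110 fluorescence at Ex 480/Em 540 nm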
MPTP inh = mitochondrial permeability transition pore inhibitors, primary screen, biochemical, isolated mouse mitochondria, absorbance; Ca2+ swelling absorbance, 30 min; inhibition, % at 10 µM; 360,000 tested, 1.4% active; AID 602449, 2012;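 active = inhibition of 50% or more, scaled per plate between neutral and stimulator controls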;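 note: 0% = DMSO wells given calcium and 100% = 1 mM EGTA wells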
Rh123 counter = fluorescence retest of MPTP screen hits in isolated mitochondria, single concentration | AID 624504, 2012 | 5,000 tested, 78% active | membrane potential, Rhodamine 123 fluorescence | shares compounds with MPTP inh | inhibition, % at 10 µM; in the data active = inhibition above about 22%;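 note: 0% = DMSO vehicle and 100% = positive control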
MPTP abs DR = mitochondrial permeability transition pore inhibitors, dose response, biochemical, absorbance, uHTS hits. shares compounds with MPTP inh. isolated mitochondria swelling. IC50, µM. 780 tested, 58% active. AID 651561, 2012; in the data active = IC50 below about 20 µM
MPTP counter DR = fluorescent counter-screen in isolated mitochondria, dose response, counter-screen for MPTP inhibitor project, biochemical, fluorescence, uHTS hits; shares compounds with MPTP inh; isolated mitochondria counterscreen, fluorescence read-out; IC50, µM; 780 tested, 49% active; in the data active = IC50 below about 80 µM
* marks the source's active call; other numbers are inactive results; i = inactive; x = no result given. An excerpt weighted towards active compounds, which were near 3% of everything screened.

SMILES | Exocytosis inh | hiPSC survival | UBC13 polyUb | beta cell repl | Apaf1 inhib | MPTP inh | Rh123 counter | others
CCCCC(=O)N(C)c1c(C)nc2ccc(C(=O)N3CCN(C(=O)c4ccco4)CC3)cn12 | -1 | -2 | x | x | x | -2 | x
CCCCCCCCn1c2c(c(=N)c3ccccc31)CCC2 | 39 | -1 | 29 | -5 | 34 | 33 | x
O=C(CSc1ncnc2c1cnn2-c1ccccc1)Nc1ccc2c(c1)OCO2 | 1 | 1 | -4 | -3 | 4 | 67* | 9 | MPTP abs DR=5.2*;MPTP counter DR=6.4*
CCOC(=O)C1(CCOc2ccccc2)CCN(Cc2ccc(C(=O)OC)cc2)CC1 | 44 | 0 | 8 | 0 | 15 | 20 | x
CC(C)C1Nc2c(O)cc(Cl)c([N+](=O)[O-])c2C2C=CCC21 (stereo not drawn) | 6 | 1 | x | x | x | 92* | 78*
Cc1ccc(O)c(-c2cc3ccccc3[nH]2)c1 | 0 | -1 | 9 | -4 | 15 | 53* | 49*
CCCN(CCC)CCCNC(=O)c1cc2c(=O)n(C)c3ccccc3c2n1C | 4 | 1 | 32 | -4 | 2 | -2 | x
Cc1cc(NC(=S)Nc2ccccc2)ccc1Br | -4 | -1 | 9 | -4 | -6 | 71* | 79*
O=C(CN1C(=O)NC2(CCOc3ccccc32)C1=O)Nc1cccc(Cl)c1 (stereo not drawn) | 12 | 1 | 1 | -5 | -1 | -1 | x
COc1ccc2sc(-c3ccc(S(C)(=O)=O)cc3)c(C(=O)NCCCN3CCCC3=O)c2c1 | -2 | -2 | 26 | 2 | -8 | -2 | x
CCOc1ccc(NC(=O)CN(C)C(=O)c2cc(S(=O)(=O)N3CCCCC3)ccc2Cl)cc1OCC | 3 | 0 | 1 | 3 | 6 | 0 | x
CCC(Oc1ccccc1)C(=O)Nc1nnc(S(=O)(=O)N2CCCC2)s1 (stereo not drawn) | -3 | -1 | -18 | 4 | 2 | 85* | 20*
Cc1ccc(S(=O)(=O)NC(C)(C)CSc2nnc(Nc3ccccc3)s2)cc1 | 2 | -3 | 3 | -6 | 25 | 65* | 66*
CCOC(=O)c1c(NC(=O)CSc2nnnn2-c2ccccc2)sc2c1CC(C)(C)NC2(C)C | 33 | 0 | 13 | -7 | 24 | 1 | x
CCOc1ccc(S(=O)(=O)n2ccnc2C)cc1 | x | x | 0 | -2 | -17 | x | x
COCCSc1nc2c(c(=O)[nH]c(=O)n2C)n1CCCc1ccccc1 | 0 | 0 | 0 | -3 | 4 | -1 | x
O=C1CC(c2ccccc2)=C(c2ccccc2)C1 | -2 | 2 | x | x | x | 0 | x
CCOC(=O)CC1CCCCN1C(=O)c1cc(COc2cccc3cnccc23)on1 (stereo not drawn) | -1 | 0 | 1 | -8 | 11 | 102* | 112*
O=C(C1CC1)N1CCC(c2nc(-c3ccc(S(=O)(=O)NCC4CCCO4)cc3)no2)CC1 (stereo not drawn) | 2 | 1 | -8 | -1 | 5 | 66* | 16 | MPTP abs DR=i;MPTP counter DR=46*
O=C(/C=C/c1cccc([N+](=O)[O-])c1)NCc1ccccc1 | 0 | 0 | 12 | -3 | 4 | -1 | x
CCc1cc2c(=O)c(-c3cnn(-c4ccccc4)c3)c(C)oc2cc1OCC(=O)Nc1ccc(F)c(F)c1 | 1 | 0 | 3 | -5 | 7 | 80* | -3 | MPTP abs DR=>100;MPTP counter DR=>80
O=C(c1cc(COc2ccc3ncccc3c2)on1)N1CCCCCC1 | 1 | 0 | 8 | -6 | 1 | 98* | 101*
